Test results published in ChEMBL document CHEMBL4699593, “Identification of 2,4-Disubstituted Imidazopyridines as Hemozoin Formation Inhibitors with Fast-Killing Kinetics and In Vivo Efficacy in the Plasmodium falciparum NSG Mouse Model” (J Med Chem, 2020).
Values after ≈ are worked out from the molar mass of the structure shown.

How the values were obtained:
[1] = Dissociation constant, pKa of compound; type: physicochemical
Plasmodium falciparum [2] = experiment: Antiplasmodial activity against multidrug-sensitive asexual blood stage Plasmodium falciparum NF54 strain assessed as reduction in parasite growth after 72 hrs by NBT reagent based LDH assay; type: functional, organism-based; conditions: NF54, 72 h
Plasmodium falciparum [3] = experiment: Antiplasmodial activity against multidrug-resistant asexual blood stage Plasmodium falciparum K1 strain assessed as reduction in parasite growth after 72 hrs by NBT reagent based LDH assay; type: functional, organism-based; conditions: K1, 72 h
Summary of the method: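 Asexual blood-stage K1 (multidrug-resistant) parasites were read out by the parasite lactate dehydrogenase (pLDH) assay. […] Most individual values varied less than 2× (maximum 3×).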

[4] = Aqueous solubility of compound in phosphate buffer saline at pH 6.5 incubated for 20 hrs under shaking condition by shake-flask method based HPLC-DAD analysis; type: physicochemical; conditions: phosphate buffered saline
Summary of the method: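 Equilibrium aqueous solubility was measured at pH 6.5 using a miniaturized shake-flask method.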

CHO = experiment: Cytotoxicity against CHO cells assessed as reduction in cell viability by MTT assay; type: cell-based, Cricetulus griseus; conditions: chinese hamster
Summary of the method: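 Cytotoxicity was measured in Chinese hamster ovary (CHO) cells and reported as CC50. The selectivity index is CC50 divided by NF54 IC50.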

[5] = Selectivity index, ratio of CC50 for cytotoxicity against CHO cells assessed as reduction in cell viability to IC50 for antiplasmodial activity against multidrug-sensitive Plasmodium falciparum NF54 assessed as reduction in parasite growth; type: toxicity, cell-based; conditions: hamster, read-out: Ratio CC50/IC50
[6] = target: Voltage-gated inwardly rectifying potassium channel KCNH2 (Homo sapiens, UniProt Q12809); experiment: Inhibition of human ERG by patch clamp method
Plasmodium berghei = experiment: Antiplasmodial activity against luciferase-expressing Plasmodium berghei sporozoites liver stage infected in human HepG2 cells expressing GFP-CD81 fusion protein incubated for 48 hrs by luciferase reporter gene based bioluminescence assay; type: functional, organism-based; conditions: HepG2, 48 h
Summary of the method: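 Liver-stage activity was measured in vitro with rodent P. berghei sporozoites. Values are the mean of 3 technical replicates from the luciferase assay; individual values varied less than 2×.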

Plasmodium falciparum [7] = experiment: Antiplasmodial activity against early stage (I to III) Plasmodium falciparum NF54 gametocytes incubated for 48 hrs under hypoxia condition by luciferase reporter gene assay; type: functional, organism-based; conditions: NF54, 48 h
Plasmodium falciparum [8] = experiment: Antiplasmodial activity against late stage (IV/V) Plasmodium falciparum NF54 gametocytes at 5 uM incubated for 48 hrs under hypoxia condition by luciferase reporter gene assay relative to control; type: functional
[9] = Apparent intrinsic clearance in mouse liver microsomes at 0.1 uM in presence of NADPH by LC-MS/MS analysis; type: ADME, Microsome
Summary of the method: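 Compound was incubated with mouse liver microsomes for 30 min. Apparent intrinsic clearance (CL_int,app) is reported in μL/min/mg.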

Hemozoin = experiment: Inhibition of beta-hematin formation assessed as reduction in hemozoin formation incubated for 5 hrs by NP40 detergent-mediated assay
Summary of the method: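 Synthetic hemozoin (β-hematin) formation is driven by the detergent Nonidet P-40. Pyridine is then added to detect unreacted hematin. IC50 is derived from this read-out.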

Plasmodium falciparum [10] = experiment: Antiplasmodial activity against late stage (IV/V) Plasmodium falciparum NF54 gametocytes incubated for 48 hrs under hypoxia condition by luciferase reporter gene assay; type: functional, organism-based; conditions: NF54, 48 h
Plasmodium falciparum [11] = experiment: Antiplasmodial activity against early ring-stage synchronized Plasmodium falciparum assessed as increase in free heme after 32 hrs by Giemsa-staining based haemocytometric counting method; type: functional, organism-based
Summary of the method: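 Whole-parasite cell fractionation assay run as a dose response. Free heme and hemozoin were measured intracellularly across increasing compound concentrations.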

Plasmodium falciparum [12] = experiment: Antiplasmodial activity against early ring-stage synchronized Plasmodium falciparum assessed as decrease in hemozoin formation after 32 hrs by Giemsa-staining based haemocytometric counting method; type: functional, organism-based
[13] = Cmax in Balb/C mouse at 2 mg/kg, iv by LC-MS/MS analysis; type: ADME, organism-based; parameters: route intravenous, dose 2 mg/kg; conditions: in vivo
Summary of the method: (§1)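 Healthy Balb/c mice dosed i.v. or orally. Parameters come from non-compartmental analysis of compound concentration over time. […] Clearance is blood clearance (CL_b).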

[14] = Cmax in Balb/C mouse at 20 mg/kg, po by LC-MS/MS analysis; type: ADME, organism-based; parameters: route oral, dose 20 mg/kg; conditions: in vivo; summary of the method: as §1
[15] = Tmax in Balb/C mouse at 20 mg/kg, po by LC-MS/MS analysis; type: ADME, organism-based; conditions: in vivo
Summary of the method: (§2)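 Healthy Balb/c mice were given the compound i.v. or orally. Parameters come from non-compartmental analysis: AUC from 0 h to t_last, blood clearance, volume at steady state, terminal half-life, Tmax. Oral bioavailability F is derived from the i.v. and p.o. data.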

[16] = Terminal half life in Balb/C mouse at 2 mg/kg, iv by LC-MS/MS analysis; type: ADME, organism-based; conditions: in vivo, read-out: beta t1/2 (converted); summary of the method: as §2
[17] = Terminal half life in Balb/C mouse at 20 mg/kg, po by LC-MS/MS analysis; type: ADME, organism-based; conditions: in vivo, read-out: beta t1/2 (converted); summary of the method: as §2
[18] = Clearance in Balb/C mouse blood at 2 mg/kg, iv by LC-MS/MS analysis; type: ADME, organism-based; conditions: whole blood; summary of the method: as §1
[19] = Volume of distribution at steady state in Balb/C mouse at 2 mg/kg, iv by LC-MS/MS analysis; type: ADME, organism-based; conditions: in vivo, read-out: Vdss; summary of the method: as §2
[20] = AUC (0 to t) in Balb/C mouse at 2 mg/kg, iv by LC-MS/MS analysis; type: ADME, organism-based; parameters: dose 2 mg/kg; conditions: in vivo; summary of the method: as §1
[21] = AUC (0 to t) in Balb/C mouse at 20 mg/kg, po by LC-MS/MS analysis; type: ADME, organism-based; parameters: dose 20 mg/kg; conditions: in vivo; summary of the method: as §1
[22] = Oral bioavailability in Balb/C mouse at 20 mg/kg by LC-MS/MS analysis; type: ADME, organism-based; conditions: in vivo; summary of the method: as §2
[23] = Ratio of unbound average drug concentration in Balb/c mouse at 20 mg/kg, po measured at 24 hrs to IC50 for antiplasmodial activity against multidrug-sensitive Plasmodium falciparum NF54 asexual blood stage assessed as reduction in parasite growth after 72 hrs by LDH assay; type: organism-based; conditions: in vivo

Sequence of Voltage-gated inwardly rectifying potassium channel KCNH2 (Q12809 whole entry, the tested form may be a part): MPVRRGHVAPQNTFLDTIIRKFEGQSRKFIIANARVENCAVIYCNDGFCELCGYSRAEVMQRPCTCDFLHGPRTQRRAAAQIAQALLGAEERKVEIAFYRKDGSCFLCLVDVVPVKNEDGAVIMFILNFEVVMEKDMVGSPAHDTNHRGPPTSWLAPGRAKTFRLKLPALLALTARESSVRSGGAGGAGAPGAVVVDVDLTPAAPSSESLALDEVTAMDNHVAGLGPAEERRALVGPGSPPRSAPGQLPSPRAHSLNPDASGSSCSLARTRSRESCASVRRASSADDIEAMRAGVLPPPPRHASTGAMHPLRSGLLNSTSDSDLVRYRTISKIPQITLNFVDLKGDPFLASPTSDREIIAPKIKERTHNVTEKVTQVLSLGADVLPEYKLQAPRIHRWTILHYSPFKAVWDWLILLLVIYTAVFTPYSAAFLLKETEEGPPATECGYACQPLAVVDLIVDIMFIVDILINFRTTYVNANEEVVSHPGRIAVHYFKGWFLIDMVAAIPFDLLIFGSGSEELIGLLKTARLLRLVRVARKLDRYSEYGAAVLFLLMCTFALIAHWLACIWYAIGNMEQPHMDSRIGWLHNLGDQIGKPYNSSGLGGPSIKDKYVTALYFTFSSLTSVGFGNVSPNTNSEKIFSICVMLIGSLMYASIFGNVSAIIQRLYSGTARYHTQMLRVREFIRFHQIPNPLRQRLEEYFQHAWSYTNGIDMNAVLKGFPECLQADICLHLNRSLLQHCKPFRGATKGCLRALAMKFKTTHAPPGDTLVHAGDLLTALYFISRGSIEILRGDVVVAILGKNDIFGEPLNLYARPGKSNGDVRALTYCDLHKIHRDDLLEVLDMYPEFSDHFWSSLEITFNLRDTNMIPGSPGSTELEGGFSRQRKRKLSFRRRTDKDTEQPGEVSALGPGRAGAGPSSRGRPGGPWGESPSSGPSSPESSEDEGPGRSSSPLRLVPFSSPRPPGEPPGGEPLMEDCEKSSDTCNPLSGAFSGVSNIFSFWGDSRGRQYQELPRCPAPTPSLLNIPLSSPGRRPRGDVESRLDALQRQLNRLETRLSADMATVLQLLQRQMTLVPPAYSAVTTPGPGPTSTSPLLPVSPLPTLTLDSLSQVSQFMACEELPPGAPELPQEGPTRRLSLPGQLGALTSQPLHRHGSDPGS

Fc1cc(F)cc(-c2nc3c(N4CCC(N5CCOCC5)CC4)nccc3[nH]2)c1
pKa [1]: 7.4

CN1CCN(CC2CCN(c3nccc4[nH]c(-c5cccc(OC(F)(F)F)c5)nc34)CC2)CC1
IC50 (Plasmodium falciparum [2]): < 0.02 µM
IC50 (Plasmodium falciparum [3]): 0.012 µM
solubility thermodynamic at 20 h [4]: 200 µM (≈ 94.9 µg/mL)
CC50 (CHO): 0.95 µM
selectivity ratio [5]: 47

Fc1cc(F)cc(-c2nc3c(N4CCC(CN5CCN(CC(F)(F)F)CC5)CC4)nccc3[nH]2)c1
IC50 (Plasmodium falciparum [2]): 0.075 µM
IC50 (Plasmodium falciparum [3]): 0.16 µM
solubility thermodynamic at 20 h [4]: 180 µM (≈ 89 µg/mL)
CC50 (CHO): 40 µM
IC50 [6]: ≤ 3 µM

Fc1cc(F)cc(-c2cc3c(N4CCC(N5CCOCC5)CC4)nccc3[nH]2)c1
pKa [1]: 8.2

CN1CCN(CC2CCN(c3nccc4[nH]c(-c5ccc(F)c(F)c5)nc34)CC2)CC1
IC50 (Plasmodium falciparum [2]): < 0.02 µM
IC50 (Plasmodium falciparum [3]): 0.027 µM
solubility thermodynamic at 20 h [4]: 195 µM (≈ 83.2 µg/mL)
CC50 (CHO): 7.4 µM
selectivity ratio [5]: 370

Fc1ccc(-c2nc3c(N4CCCN(CC5CC5)CC4)nccc3[nH]2)cc1F
IC50 (Plasmodium falciparum [2]): 0.02 µM
IC50 (Plasmodium falciparum [3]): 0.077 µM
solubility thermodynamic at 20 h [4]: 200 µM (≈ 76.7 µg/mL)
selectivity ratio [5]: 850
IC50 (Plasmodium berghei): 17 µM
IC50 (Plasmodium falciparum [7]): 5.3 µM
inhibition at 5 µM (Plasmodium falciparum [8]): 48%

CN1CCC(N2CCCN(c3nccc4[nH]c(-c5ccc(F)c(F)c5)nc34)CC2)CC1
IC50 (Plasmodium falciparum [2]): 0.035 µM
IC50 (Plasmodium falciparum [3]): 0.22 µM
solubility thermodynamic at 20 h [4]: 200 µM (≈ 85.3 µg/mL)
CC50 (CHO): 17 µM
CLH [9]: > 200 µL/min/mg
selectivity ratio [5]: 490

CN1CCC(N2CCN(c3nccc4[nH]c(-c5ccc(F)c(F)c5)nc34)CC(F)(F)C2)CC1
IC50 (Plasmodium falciparum [2]): 0.059 µM
IC50 (Plasmodium falciparum [3]): 0.16 µM
solubility thermodynamic at 20 h [4]: 180 µM (≈ 83.2 µg/mL)
CC50 (CHO): 33 µM
CLH [9]: 33 µL/min/mg

CN1CCCN(c2nccc3[nH]c(-c4ccc(F)c(F)c4)nc23)CC1
IC50 (Plasmodium falciparum [2]): 0.061 µM
IC50 (Plasmodium falciparum [3]): 0.1 µM
solubility thermodynamic at 20 h [4]: 170 µM (≈ 58.4 µg/mL)
CC50 (CHO): 14 µM
IC50 [6]: 0.4 µM
CLH [9]: 145 µL/min/mg

CN1CCN(CC2CCN(c3cccc4[nH]c(-c5cc(F)cc(F)c5)nc34)CC2)CC1
IC50 (Plasmodium falciparum [2]): 0.83 µM
IC50 (Plasmodium falciparum [3]): 1.5 µM
solubility thermodynamic at 20 h [4]: 200 µM (≈ 85.1 µg/mL)
CC50 (CHO): 22 µM
IC50 [6]: > 30 µM

CN1CCN(CC2CCN(c3nc(C#N)cc4[nH]c(-c5cc(F)cc(F)c5)nc34)CC2)CC1
IC50 (Plasmodium falciparum [2]): 0.077 µM
IC50 (Plasmodium falciparum [3]): 0.049 µM
solubility thermodynamic at 20 h [4]: < 5 µM
IC50 (Hemozoin): 8.5 µM

NC1CCN(c2nccc3[nH]c(-c4cccc(OC(F)(F)F)c4)nc23)CC1
IC50 (Plasmodium falciparum [2]): 0.073 µM
IC50 (Plasmodium falciparum [3]): 1.2 µM
solubility thermodynamic at 20 h [4]: 200 µM (≈ 75.5 µg/mL)
CC50 (CHO): 42 µM
IC50 (Plasmodium berghei): 14 µM
IC50 (Plasmodium falciparum [7]): 0.78 µM
IC50 (Plasmodium falciparum [10]): 2.8 µM
inhibition at 5 µM (Plasmodium falciparum [8]): 95%
IC50 (Hemozoin): 148 µM
Activity (Plasmodium falciparum [11]): Dose-dependent effect
Activity (Plasmodium falciparum [12]): Dose-dependent effect

Cn1ccnc1N1CCN(CC2CCN(c3nccc4[nH]c(-c5cc(F)cc(F)c5)nc34)CC2)CC1
IC50 (Plasmodium falciparum [2]): 0.029 µM
IC50 (Plasmodium falciparum [3]): 0.053 µM
solubility thermodynamic at 20 h [4]: 135 µM (≈ 66.5 µg/mL)
CC50 (CHO): 33 µM
selectivity ratio [5]: 1140
Cmax [13]: 1.6 µM
Cmax [14]: 1.7 µM
Tmax [15]: 2.3 h
half-life [16]: 12.2 h
half-life [17]: 9.2 h
clearance [18]: 0.54 L/h/kg
Vd [19]: 6 L/kg
AUCt [20]: 7.88 µM·h
AUCt [21]: 19 µM·h
bioavailability [22]: 24%
Ratio [23]: 1.5

CN1CCN(CC2CCN(c3nncc4[nH]c(-c5cc(F)cc(F)c5)nc34)CC2)CC1
IC50 (Plasmodium falciparum [2]): 0.58 µM
IC50 (Plasmodium falciparum [3]): 2.9 µM
solubility thermodynamic at 20 h [4]: 190 µM (≈ 81.2 µg/mL)
IC50 (Hemozoin): 25 µM

CN1CCN(C2CCN(c3nccc4[nH]c(-c5cc(F)cc(F)c5)nc34)CC2)CC1
IC50 (Plasmodium falciparum [2]): 0.05 µM
IC50 (Plasmodium falciparum [3]): 0.17 µM
solubility thermodynamic at 20 h [4]: 200 µM (≈ 82.5 µg/mL)
CC50 (CHO): 30 µM
IC50 [6]: > 30 µM
Cmax [13]: 0.3 µM
Cmax [14]: 1.5 µM
Tmax [15]: 1.5 h
half-life [16]: 12.6 h
half-life [17]: 9.8 h
clearance [18]: 2.09 L/h/kg
Vd [19]: 30 L/kg
AUCt [20]: 1.95 µM·h
AUCt [21]: 11.8 µM·h
bioavailability [22]: 61%
Ratio [23]: 2.5

CN1CCN(CC2CCN(c3nccc4[nH]c(-c5cc(F)cc(F)c5)cc34)CC2)CC1
IC50 (Plasmodium falciparum [2]): 0.014 µM
IC50 (Plasmodium falciparum [3]): 0.092 µM
solubility thermodynamic at 20 h [4]: 140 µM (≈ 59.6 µg/mL)
CC50 (CHO): 2.6 µM
IC50 [6]: 5 µM

CN1CCN(C2CCN(c3nccc4[nH]c(-c5ccc(F)c(F)c5)nc34)CC2)CC1
IC50 (Plasmodium falciparum [2]): 0.046 µM
IC50 (Plasmodium falciparum [3]): 0.22 µM
solubility thermodynamic at 20 h [4]: 130 µM (≈ 53.6 µg/mL)
CC50 (CHO): 5 µM
selectivity ratio [5]: 110

Cc1cc2[nH]c(-c3cc(F)cc(F)c3)nc2c(N2CCC(CN3CCN(C)CC3)CC2)n1
IC50 (Plasmodium falciparum [2]): 0.012 µM
IC50 (Plasmodium falciparum [3]): 0.021 µM
solubility thermodynamic at 20 h [4]: 200 µM (≈ 88.1 µg/mL)
CC50 (CHO): 1.9 µM
IC50 [6]: > 30 µM
selectivity ratio [5]: 160
IC50 (Hemozoin): 15 µM

CN1CCN(C2CCN(c3nccc4[nH]c(-c5cccc(OC(F)(F)F)c5)nc34)CC2)CC1
IC50 (Plasmodium falciparum [2]): 0.064 µM
IC50 (Plasmodium falciparum [3]): 0.091 µM
solubility thermodynamic at 20 h [4]: 190 µM (≈ 87.5 µg/mL)
CC50 (CHO): 3 µM
selectivity ratio [5]: 47
